Experimental data taken from ChEMBL document CHEMBL4118021, “Studies of TAK1-centered polypharmacology with novel covalent TAK1 inhibitors” (Bioorg Med Chem, 2017).
Activity calls are given as the source filed them. The calls are words filed in the database; no cut-off is given here.

Key:
[1] = molecular target: Mast/stem cell growth factor receptor Kit (Homo sapiens) (UniProt P10721); experiment: Inhibition of human KIT (571 to 952 residues) expressed in bacterial expression system assessed as enzyme activity at 1 uM by KINOMEScan assay relative to control; set-up: scale not given: the % may be the effect or the level left
How it was run: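 In vitro ATP-site competition binding assay across a panel of 456 kinases, with compound tested at 1 and 10 μM.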

[2] = tested on: NCI-H23; experiment: Antiproliferative activity against human NCI-H23 cells harboring KRAS G12C mutant at; format: functional, cell-based
[3] = molecular target: Tropomyosin alpha-4 chain (Homo sapiens) (UniProt P67936); experiment: Binding affinity to TPM4 in human NCI-H23 cells at 1 uM by mass spectrometry based pull down assay; format: cell-based
Tropomyosin alpha-4 chain (Homo sapiens), sequence (P67936 whole entry): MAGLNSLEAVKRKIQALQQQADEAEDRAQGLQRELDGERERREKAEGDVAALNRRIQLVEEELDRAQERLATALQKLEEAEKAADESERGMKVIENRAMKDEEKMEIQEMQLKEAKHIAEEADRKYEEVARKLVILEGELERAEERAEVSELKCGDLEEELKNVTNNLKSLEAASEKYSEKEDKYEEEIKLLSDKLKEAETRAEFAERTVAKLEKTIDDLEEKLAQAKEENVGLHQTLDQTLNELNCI

[4] = molecular target: T1, Dual specificity mitogen-activated protein kinase kinase 5 (Homo sapiens) (UniProt Q13163); experiment: Binding affinity to MAP2K5 in human NCI-H23 cells at 1 uM by mass spectrometry based pull down assay; format: cell-based
T1 sequence (whole entry): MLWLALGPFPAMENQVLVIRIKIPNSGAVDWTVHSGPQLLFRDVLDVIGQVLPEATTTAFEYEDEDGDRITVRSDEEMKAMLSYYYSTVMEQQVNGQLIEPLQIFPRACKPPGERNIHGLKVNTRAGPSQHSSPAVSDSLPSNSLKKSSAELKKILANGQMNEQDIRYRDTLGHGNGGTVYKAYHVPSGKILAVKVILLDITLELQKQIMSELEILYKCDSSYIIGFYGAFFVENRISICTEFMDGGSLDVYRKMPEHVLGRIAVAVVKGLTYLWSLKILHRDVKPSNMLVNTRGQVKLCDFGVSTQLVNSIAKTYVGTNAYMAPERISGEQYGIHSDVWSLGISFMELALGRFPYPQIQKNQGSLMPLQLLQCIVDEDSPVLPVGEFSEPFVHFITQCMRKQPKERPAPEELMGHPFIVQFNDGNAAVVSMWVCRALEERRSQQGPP

[5] = molecular target: Glyoxalase domain-containing protein 4 (Homo sapiens) (UniProt Q9HC38); experiment: Binding affinity to GLOD4 in human NCI-H23 cells at 1 uM by mass spectrometry based pull down assay; format: cell-based
Glyoxalase domain-containing protein 4 (Homo sapiens), sequence (Q9HC38 whole entry, the tested form may be a part): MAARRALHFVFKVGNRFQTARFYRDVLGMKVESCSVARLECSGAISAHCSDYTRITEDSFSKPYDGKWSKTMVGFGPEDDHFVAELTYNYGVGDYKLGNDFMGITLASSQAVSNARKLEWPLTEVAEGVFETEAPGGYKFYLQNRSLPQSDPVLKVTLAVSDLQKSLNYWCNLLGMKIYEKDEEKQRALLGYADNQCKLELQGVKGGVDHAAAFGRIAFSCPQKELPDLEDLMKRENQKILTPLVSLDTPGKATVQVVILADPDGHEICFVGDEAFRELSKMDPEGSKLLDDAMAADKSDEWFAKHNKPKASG

[6] = molecular target: T2, Dual specificity mitogen-activated protein kinase kinase 7 (Homo sapiens) (UniProt O14733); experiment: Binding affinity to MAP2K7 in human NCI-H358 cells at 1 uM by mass spectrometry based pull down assay; format: cell-based
T2 sequence (whole entry): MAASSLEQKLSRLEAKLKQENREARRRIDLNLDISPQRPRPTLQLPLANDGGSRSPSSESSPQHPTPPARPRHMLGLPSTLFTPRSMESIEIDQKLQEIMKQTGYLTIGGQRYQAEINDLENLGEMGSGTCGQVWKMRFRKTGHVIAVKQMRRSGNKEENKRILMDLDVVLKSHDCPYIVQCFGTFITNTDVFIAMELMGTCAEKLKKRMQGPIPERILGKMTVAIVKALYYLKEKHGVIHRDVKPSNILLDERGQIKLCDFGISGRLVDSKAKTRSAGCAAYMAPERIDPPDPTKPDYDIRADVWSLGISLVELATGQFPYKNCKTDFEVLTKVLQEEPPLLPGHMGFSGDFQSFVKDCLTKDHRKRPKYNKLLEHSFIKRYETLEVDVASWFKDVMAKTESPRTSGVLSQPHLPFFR

[7] = molecular target: 5'-nucleotidase domain-containing protein 1 (Homo sapiens) (UniProt Q5TFE4); experiment: Binding affinity to NT5DC1 in human NCI-H358 cells at 1 uM by mass spectrometry based pull down assay; format: cell-based
5'-nucleotidase domain-containing protein 1 (Homo sapiens), sequence (Q5TFE4 whole entry, the tested form may be a part): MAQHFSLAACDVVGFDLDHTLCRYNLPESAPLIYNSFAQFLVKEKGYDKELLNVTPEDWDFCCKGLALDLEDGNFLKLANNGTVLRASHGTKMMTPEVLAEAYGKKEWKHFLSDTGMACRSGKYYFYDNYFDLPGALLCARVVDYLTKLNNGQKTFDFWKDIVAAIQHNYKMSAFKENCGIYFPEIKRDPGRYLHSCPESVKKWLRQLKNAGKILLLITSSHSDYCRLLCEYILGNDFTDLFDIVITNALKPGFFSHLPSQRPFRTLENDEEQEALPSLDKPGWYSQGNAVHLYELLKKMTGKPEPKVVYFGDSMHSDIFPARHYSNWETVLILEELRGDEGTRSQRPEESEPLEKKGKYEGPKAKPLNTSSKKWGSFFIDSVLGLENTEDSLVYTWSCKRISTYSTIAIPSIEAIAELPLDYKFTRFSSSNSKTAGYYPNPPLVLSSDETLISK

[8] = molecular target: WD repeat and HMG-box DNA-binding protein 1 (Homo sapiens) (UniProt O75717); experiment: Binding affinity to WDHD1 in human NCI-H23 cells at 1 uM by mass spectrometry based pull down assay; format: cell-based
[9] = molecular target: ADP-ribose glycohydrolase OARD1 (Homo sapiens) (UniProt Q9Y530); experiment: Binding affinity to OARD1 in human NCI-H358 cells at 1 uM by mass spectrometry based pull down assay; format: cell-based
ADP-ribose glycohydrolase OARD1 (Homo sapiens), sequence (Q9Y530 whole entry): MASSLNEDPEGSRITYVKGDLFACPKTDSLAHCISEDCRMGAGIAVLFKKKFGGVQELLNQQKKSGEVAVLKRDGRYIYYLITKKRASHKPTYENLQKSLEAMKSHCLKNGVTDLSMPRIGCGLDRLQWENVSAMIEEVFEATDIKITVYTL

[10] = molecular target: Eukaryotic translation initiation factor 3 subunit I (Homo sapiens) (UniProt Q13347); experiment: Binding affinity to EIF3I in human NCI-H23 cells at 1 uM by mass spectrometry based pull down assay; format: cell-based
Eukaryotic translation initiation factor 3 subunit I (Homo sapiens), sequence (Q13347 whole entry): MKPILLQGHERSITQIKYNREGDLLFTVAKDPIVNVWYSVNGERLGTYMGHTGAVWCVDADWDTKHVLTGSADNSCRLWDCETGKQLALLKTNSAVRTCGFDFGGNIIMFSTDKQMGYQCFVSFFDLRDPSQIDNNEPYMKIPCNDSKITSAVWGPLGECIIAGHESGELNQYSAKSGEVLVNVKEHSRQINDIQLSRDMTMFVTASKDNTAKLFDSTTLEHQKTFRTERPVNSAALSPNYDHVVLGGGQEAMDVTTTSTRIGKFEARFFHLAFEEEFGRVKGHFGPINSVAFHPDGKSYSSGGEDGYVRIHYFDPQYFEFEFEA

[11] = molecular target: Inosine-5'-monophosphate dehydrogenase 1 (Homo sapiens) (UniProt P20839); experiment: Binding affinity to IMPDH1 in human NCI-H23 cells at 1 uM by mass spectrometry based pull down assay; format: cell-based
Inosine-5'-monophosphate dehydrogenase 1 (Homo sapiens), sequence (P20839 2-514 limits assumed): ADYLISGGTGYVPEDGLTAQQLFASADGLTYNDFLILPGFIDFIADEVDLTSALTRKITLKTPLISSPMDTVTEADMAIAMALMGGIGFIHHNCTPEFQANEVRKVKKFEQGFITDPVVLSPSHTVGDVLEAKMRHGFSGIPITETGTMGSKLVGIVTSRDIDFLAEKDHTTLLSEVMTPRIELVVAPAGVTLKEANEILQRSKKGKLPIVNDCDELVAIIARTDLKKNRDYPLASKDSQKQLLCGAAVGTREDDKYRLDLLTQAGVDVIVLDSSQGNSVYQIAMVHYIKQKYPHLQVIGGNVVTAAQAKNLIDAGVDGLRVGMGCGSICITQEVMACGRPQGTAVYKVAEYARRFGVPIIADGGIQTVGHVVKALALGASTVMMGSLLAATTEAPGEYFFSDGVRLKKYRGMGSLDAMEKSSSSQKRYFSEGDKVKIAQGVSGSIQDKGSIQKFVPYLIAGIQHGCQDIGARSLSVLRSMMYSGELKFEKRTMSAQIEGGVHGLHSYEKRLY

[12] = molecular target: Heterogeneous nuclear ribonucleoprotein U (Homo sapiens) (UniProt Q00839); experiment: Binding affinity to HNRNPU in human NCI-H23 cells at 1 uM by mass spectrometry based pull down assay; format: cell-based
Heterogeneous nuclear ribonucleoprotein U (Homo sapiens), sequence (Q00839 whole entry): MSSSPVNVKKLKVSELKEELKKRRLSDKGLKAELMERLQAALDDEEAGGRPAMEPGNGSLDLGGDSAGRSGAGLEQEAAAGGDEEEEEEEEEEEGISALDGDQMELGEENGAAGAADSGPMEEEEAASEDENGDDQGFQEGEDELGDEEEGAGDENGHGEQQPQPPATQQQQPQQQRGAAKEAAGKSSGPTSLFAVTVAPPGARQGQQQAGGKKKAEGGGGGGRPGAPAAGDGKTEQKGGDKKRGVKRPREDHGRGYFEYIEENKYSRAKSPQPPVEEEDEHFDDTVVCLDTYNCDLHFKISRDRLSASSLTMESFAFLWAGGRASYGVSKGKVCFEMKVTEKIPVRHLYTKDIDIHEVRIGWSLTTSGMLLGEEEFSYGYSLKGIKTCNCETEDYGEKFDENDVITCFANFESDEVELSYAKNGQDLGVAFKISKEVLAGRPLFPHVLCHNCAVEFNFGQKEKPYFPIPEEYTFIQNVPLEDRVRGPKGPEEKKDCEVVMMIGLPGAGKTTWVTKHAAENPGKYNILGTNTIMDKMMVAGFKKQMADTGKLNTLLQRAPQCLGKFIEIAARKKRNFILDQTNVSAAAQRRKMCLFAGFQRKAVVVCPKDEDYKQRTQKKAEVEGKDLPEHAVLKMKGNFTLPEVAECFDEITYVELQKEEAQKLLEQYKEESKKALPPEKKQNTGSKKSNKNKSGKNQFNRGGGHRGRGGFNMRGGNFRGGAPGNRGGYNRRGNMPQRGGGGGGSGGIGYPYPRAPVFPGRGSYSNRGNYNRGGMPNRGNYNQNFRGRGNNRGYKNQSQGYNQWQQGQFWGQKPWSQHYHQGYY

[13] = molecular target: Bifunctional 3'-phosphoadenosine 5'-phosphosulfate synthase 2 (Homo sapiens) (UniProt O95340); experiment: Binding affinity to PAPSS2 in human NCI-H23 cells at 1 uM by mass spectrometry based pull down assay; format: cell-based
[14] = molecular target: Coatomer subunit beta (Homo sapiens) (UniProt P53618); experiment: Binding affinity to COPB1 in human NCI-H358 cells at 1 uM by mass spectrometry based pull down assay; format: cell-based
Coatomer subunit beta (Homo sapiens), sequence (P53618 whole entry): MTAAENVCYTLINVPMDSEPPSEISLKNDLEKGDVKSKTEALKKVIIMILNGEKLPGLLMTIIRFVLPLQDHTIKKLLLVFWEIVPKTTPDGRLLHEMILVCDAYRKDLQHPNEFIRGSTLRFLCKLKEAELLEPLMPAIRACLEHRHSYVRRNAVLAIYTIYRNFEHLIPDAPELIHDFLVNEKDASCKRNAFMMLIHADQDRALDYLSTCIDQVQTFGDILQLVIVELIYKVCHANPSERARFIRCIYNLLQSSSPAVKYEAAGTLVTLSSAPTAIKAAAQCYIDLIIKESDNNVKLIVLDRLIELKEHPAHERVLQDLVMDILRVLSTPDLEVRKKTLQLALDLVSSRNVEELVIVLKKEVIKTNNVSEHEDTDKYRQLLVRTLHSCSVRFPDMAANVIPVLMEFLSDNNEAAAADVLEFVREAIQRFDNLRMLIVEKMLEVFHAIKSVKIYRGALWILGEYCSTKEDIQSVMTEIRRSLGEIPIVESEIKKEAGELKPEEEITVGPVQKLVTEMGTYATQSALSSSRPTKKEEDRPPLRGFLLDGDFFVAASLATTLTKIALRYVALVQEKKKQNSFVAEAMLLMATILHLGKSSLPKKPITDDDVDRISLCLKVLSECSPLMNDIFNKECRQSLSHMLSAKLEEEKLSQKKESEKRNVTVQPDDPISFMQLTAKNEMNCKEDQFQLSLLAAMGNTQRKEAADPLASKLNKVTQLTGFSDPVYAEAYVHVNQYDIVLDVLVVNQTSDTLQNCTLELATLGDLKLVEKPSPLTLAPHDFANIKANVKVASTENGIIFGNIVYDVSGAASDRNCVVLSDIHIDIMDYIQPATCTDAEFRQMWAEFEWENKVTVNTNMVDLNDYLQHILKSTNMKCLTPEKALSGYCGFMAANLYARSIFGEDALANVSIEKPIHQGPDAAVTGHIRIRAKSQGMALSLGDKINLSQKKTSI

[15] = molecular target: Interleukin-1 receptor-associated kinase 1 (Homo sapiens) (UniProt P51617); experiment: Binding affinity to IRAK1 in human NCI-H358 cells at 1 uM by mass spectrometry based pull down assay; format: cell-based
[16] = molecular target: Tyrosine-protein kinase Yes (Homo sapiens) (UniProt P07947); experiment: Binding affinity to YES1 in human NCI-H23 cells at 1 uM by mass spectrometry based pull down assay; format: cell-based
Tyrosine-protein kinase Yes (Homo sapiens), sequence (P07947 2-543 limits assumed): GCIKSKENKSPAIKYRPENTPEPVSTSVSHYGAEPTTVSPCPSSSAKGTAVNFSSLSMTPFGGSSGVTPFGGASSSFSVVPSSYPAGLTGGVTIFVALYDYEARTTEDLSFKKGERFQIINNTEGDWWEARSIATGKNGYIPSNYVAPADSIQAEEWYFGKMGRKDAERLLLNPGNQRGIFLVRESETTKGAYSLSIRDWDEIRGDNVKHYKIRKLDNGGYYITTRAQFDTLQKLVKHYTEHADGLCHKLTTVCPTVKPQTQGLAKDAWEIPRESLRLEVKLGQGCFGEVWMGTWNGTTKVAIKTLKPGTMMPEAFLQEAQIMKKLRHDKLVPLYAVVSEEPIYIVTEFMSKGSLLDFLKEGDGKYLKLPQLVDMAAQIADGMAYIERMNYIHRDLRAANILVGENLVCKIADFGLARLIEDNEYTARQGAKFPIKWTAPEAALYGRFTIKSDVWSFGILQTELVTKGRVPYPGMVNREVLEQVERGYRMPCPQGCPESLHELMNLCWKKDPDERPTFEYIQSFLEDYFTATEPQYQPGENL

[17] = molecular target: 14-3-3 protein gamma (Homo sapiens) (UniProt P61981); experiment: Binding affinity to YWHAG in human NCI-H23 cells at 1 uM by mass spectrometry based pull down assay; format: cell-based
14-3-3 protein gamma (Homo sapiens), sequence (P61981 whole entry): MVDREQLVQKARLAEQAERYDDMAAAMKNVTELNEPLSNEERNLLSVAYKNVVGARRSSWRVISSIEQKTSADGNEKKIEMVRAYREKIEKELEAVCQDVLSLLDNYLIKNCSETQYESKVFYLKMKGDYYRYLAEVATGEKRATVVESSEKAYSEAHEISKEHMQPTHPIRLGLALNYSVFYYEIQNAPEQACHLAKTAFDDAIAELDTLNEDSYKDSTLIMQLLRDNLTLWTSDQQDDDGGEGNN

[18] = tested on: NCI-H23; experiment: Binding affinity to NDUFS3 in human NCI-H23 cells at 1 uM by mass spectrometry based pull down assay; format: cell-based
[19] = molecular target: Multifunctional methyltransferase subunit TRM112-like protein (Homo sapiens) (UniProt Q9UI30); experiment: Binding affinity to TRMT112 in human NCI-H23 cells at 1 uM by mass spectrometry based pull down assay; format: cell-based
Multifunctional methyltransferase subunit TRM112-like protein (Homo sapiens), sequence (Q9UI30 whole entry): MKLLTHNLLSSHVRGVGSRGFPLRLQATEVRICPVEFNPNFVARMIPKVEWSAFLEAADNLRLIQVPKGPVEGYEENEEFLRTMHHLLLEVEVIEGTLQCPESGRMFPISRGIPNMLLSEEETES

[20] = molecular target: Small ribosomal subunit protein mS23 (Homo sapiens) (UniProt Q9Y3D9); experiment: Binding affinity to MRPS23 in human NCI-H358 cells at 1 uM by mass spectrometry based pull down assay; format: cell-based

| Activity [3] | Activity [4] | Activity [5] | Activity [6] | Activity [7] | Activity [8] | Activity [9] | Activity [10] | Activity [11] | Activity [12] | Activity [13] | Activity [14] | Activity [15] | Activity [16] | Activity [17] | Activity [19] | Activity [20] | SMILES | Activity [1] [%] | Activity [2] | Activity [18] |
| --- | --- | --- | --- | --- | --- | --- | --- | --- | --- | --- | --- | --- | --- | --- | --- | --- | --- | --- | --- | --- |
|  |  |  |  |  |  |  |  |  |  |  |  |  |  |  |  |  | COc1cc(O)c2c(c1)/C=C/C[C@H](O)[C@H](O)C(=O)/C=C\C[C@H](C)OC2=O | 20 | Active |  |
| Active | Active | Active | Active | Active | Active | Active | Active | Active | Active | Active | Active | Active | Active | Active | Active | Active | C=CC(=O)Nc1ccccc1Nc1nc(Nc2ccc(N3CCN(CCOCCOCCOCCNC(=O)CCCC[C@@H]4SC[C@@H]5NC(=O)N[C@@H]54)CC3)cc2)ncc1Cl |  |  | Active |
